Type in all cases: ADME
Assay [1] concerns the target T1, Cytochrome P450 2D26 (Rattus norvegicus, UniProt P10634).
T1 sequence (P10634 whole entry): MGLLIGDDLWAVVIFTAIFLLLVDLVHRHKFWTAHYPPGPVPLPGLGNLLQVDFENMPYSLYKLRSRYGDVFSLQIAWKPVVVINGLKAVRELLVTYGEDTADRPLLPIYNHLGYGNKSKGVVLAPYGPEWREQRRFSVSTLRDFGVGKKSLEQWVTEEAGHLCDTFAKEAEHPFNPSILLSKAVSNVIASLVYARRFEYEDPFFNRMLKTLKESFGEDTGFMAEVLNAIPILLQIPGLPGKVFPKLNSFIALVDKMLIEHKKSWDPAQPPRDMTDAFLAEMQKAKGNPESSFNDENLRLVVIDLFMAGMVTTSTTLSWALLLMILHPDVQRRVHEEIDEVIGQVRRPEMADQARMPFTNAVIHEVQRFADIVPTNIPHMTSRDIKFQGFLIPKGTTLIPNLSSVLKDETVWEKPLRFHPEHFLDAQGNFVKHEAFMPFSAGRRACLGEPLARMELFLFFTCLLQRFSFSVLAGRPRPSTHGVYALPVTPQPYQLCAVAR
Nature of the assay: Inhibition of MAMC O-dealkylation mediated by rat Cytochrome P450 2D2 expressed in Saccharomyces cerevisiae. The essentials:
(§1)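 Rat CYP2D isozymes are singly expressed in S. cerevisiae and used as microsomes in 100 mM phosphate, pH 7.4, at 37 °C. MAMC is 100 μM final, with or without varying inhibitor, after a 5 min preincubation. NADPH-regenerating system is added to start the reaction.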

The target of assay [2] is T2, Cytochrome P450 2D4 (Rattus norvegicus, UniProt Q64680).
T2 sequence (Q64680 whole entry): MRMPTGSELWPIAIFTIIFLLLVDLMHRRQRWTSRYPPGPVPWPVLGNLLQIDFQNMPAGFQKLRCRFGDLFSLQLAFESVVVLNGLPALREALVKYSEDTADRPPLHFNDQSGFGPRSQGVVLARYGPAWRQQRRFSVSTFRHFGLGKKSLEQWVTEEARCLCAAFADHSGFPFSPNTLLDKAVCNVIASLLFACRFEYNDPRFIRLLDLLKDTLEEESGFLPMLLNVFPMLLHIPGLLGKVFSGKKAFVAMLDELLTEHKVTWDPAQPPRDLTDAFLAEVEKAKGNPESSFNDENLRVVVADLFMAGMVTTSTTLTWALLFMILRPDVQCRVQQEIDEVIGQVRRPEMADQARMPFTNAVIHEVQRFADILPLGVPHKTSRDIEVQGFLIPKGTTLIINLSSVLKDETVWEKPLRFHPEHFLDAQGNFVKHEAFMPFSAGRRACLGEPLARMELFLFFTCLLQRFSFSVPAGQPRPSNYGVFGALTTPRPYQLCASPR
Nature of the assay: Inhibition of MAMC O-dealkylation mediated by rat Cytochrome P450 2D4 expressed in Saccharomyces cerevisiae. The gist of the method:
as §1

Assay [3] addresses Cytochrome P450 2D6 (Homo sapiens, UniProt P10635). Nature of the assay: Inhibition of MAMC O-dealkylation mediated by human Cytochrome P450 2D6 expressed in human lymphoblastoid cell line. The gist of the method:
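Human CYP2D6 (1 nM) competition run as a microplate-reader fluorescence assay. MAMC is the substrate at 10 μM final, with and without a range of inhibitor concentrations. IC50 is obtained by nonlinear least-squares one-site competition fitting.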

For assay [4], the target named is T3, Cytochrome P450 2D1 (Rattus norvegicus, UniProt P10633).
T3 sequence (P10633 whole entry): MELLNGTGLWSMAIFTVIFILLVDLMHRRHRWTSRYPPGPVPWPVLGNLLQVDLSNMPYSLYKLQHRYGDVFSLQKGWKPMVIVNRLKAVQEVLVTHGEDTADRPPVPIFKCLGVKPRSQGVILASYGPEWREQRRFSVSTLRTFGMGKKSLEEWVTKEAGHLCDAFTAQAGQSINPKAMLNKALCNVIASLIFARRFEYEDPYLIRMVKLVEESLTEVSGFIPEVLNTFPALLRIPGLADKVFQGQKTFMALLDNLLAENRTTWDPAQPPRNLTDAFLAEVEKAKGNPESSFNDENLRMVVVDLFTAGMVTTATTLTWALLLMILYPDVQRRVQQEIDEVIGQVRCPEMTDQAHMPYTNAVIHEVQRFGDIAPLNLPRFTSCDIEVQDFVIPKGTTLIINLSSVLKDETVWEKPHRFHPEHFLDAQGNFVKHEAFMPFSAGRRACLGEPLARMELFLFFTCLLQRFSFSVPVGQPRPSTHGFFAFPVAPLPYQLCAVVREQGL
Nature of the assay: Inhibition of MAMC O-dealkylation mediated by rat Cytochrome P450 2D1 expressed in Saccharomyces cerevisiae. The gist of the method:
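Rat CYP2D isozymes are singly expressed in S. cerevisiae and used as microsomes in 100 mM phosphate, pH 7.4, at 37 °C. Enzyme concentrations are 52.0 nM (2D1), 3.1 nM (2D2), 3.6 nM (2D3) and 21.9 nM (2D4). MAMC is 100 μM final, with or without varying inhibitor, after a 5 min preincubation. NADPH-regenerating system is added to start the reaction.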

In assay [5] the target is T4, Cytochrome P450 2D3 (Rattus norvegicus, UniProt P12938).
T4 sequence (P12938 whole entry): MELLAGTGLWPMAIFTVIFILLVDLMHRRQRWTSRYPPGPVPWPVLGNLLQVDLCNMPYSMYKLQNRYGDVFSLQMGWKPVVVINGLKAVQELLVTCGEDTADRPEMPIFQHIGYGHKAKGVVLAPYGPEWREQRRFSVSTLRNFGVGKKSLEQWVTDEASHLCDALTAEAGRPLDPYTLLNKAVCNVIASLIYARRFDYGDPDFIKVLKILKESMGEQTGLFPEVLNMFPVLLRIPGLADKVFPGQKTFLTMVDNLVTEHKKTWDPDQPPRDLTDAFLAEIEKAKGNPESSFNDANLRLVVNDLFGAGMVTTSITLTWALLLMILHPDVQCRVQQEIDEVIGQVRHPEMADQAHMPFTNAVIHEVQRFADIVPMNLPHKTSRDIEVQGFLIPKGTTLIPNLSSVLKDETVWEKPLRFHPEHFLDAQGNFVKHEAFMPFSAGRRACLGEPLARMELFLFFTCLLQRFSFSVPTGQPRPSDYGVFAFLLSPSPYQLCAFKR
Nature of the assay: Inhibition of MAMC O-dealkylation mediated by rat Cytochrome P450 2D3 expressed in Saccharomyces cerevisiae. The essentials: as §1

Here are results for ten molecules from ChEMBL document CHEMBL1145023, “Homology modeling of rat and human cytochrome P450 2D (CYP2D) isoforms and computational rationalization of experimental ligand-binding specificities” (J Med Chem, 2003).

Sequence of Cytochrome P450 2D6 (P10635 whole entry): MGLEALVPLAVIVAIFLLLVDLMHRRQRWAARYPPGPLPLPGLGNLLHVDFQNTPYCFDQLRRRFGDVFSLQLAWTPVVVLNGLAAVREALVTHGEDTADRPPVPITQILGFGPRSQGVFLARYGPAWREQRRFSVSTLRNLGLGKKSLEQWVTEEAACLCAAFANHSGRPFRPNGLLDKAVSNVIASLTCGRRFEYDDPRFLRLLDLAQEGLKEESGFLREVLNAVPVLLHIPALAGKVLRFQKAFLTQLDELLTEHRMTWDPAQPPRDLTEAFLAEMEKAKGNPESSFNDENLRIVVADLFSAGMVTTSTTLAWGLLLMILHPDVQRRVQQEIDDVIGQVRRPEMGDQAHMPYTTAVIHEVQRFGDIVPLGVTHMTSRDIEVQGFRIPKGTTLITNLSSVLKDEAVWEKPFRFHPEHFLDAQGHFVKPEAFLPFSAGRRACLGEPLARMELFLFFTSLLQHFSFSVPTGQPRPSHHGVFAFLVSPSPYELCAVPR

By IC50 is commonly meant the concentration that gives 50% inhibition. A low value points to greater potency. In the case of `N=C(N)N1CCc2ccccc2C1` [DEBRISOQUIN], the IC50 in assay [1] worked out at 107 µM; in assay [2] it was 747 µM; in assay [3], 23.8 µM; in assay [4], 529 µM; in assay [5], 1750 µM.

In the case of `COc1ccc2c(CN(C)C)cc(=O)oc2c1`, the half-maximal inhibitory concentration (IC50) amounted to 307 µM in assay [1]; 1180 µM in assay [2]; 74.2 µM in assay [3]; 329 µM in assay [4]; 862 µM in assay [5].

Consider `COc1ccc2c(c1)[C@]13CCCC[C@@H]1[C@H](C2)N(C)CC3` [DEXTROMETHORPHAN], for which the concentration for half-maximal inhibition (IC50) was 5.6 µM in assay [1]; 136 µM in assay [2]; 1.8 µM in assay [3]; 264 µM in assay [4]; 18.6 µM in assay [5].

Consider `C=C[C@H]1C[N@@]2CC[C@H]1C[C@H]2[C@H](O)c1ccnc2ccc(OC)cc12` [QUININE], for which the 50% inhibitory concentration (IC50) in assay [2] stood at 1.7 µM; in assay [4] it was 46.5 µM; in assay [5], 12 µM.

For the molecule `[H]/N=C(/N)N/C(=N/[H])NCCc1ccccc1` [PHENFORMIN], the IC50 in assay [1] stood at 45.4 µM; in assay [2] it was 833 µM; in assay [3], 27 µM; in assay [5], 1930 µM.

In the case of `COc1ccc2c3c1O[C@H]1[C@@H](O)C=C[C@H]4[C@@H](C2)N(C)CC[C@@]341` [CODEINE], the IC50 in assay [1] was determined as 238 µM; in assay [2], 2220 µM; in assay [4], 1320 µM; in assay [5], 4090 µM.

Consider `CC(C)NC[C@@H](O)COc1cccc2ccccc12` [DEXPROPRANOLOL], for which the half-inhibitory concentration (IC50) amounted to 0.42 µM in assay [1], 117 µM in assay [2], 182 µM in assay [4] and 155 µM in assay [5].

For the molecule `C=C[C@H]1C[N@@]2CC[C@H]1C[C@@H]2[C@@H](O)c1ccnc2ccc(OC)cc12` [QUINIDINE], the IC50 worked out at 47.2 µM in assay [2], 19.9 µM in assay [4] and 26.9 µM in assay [5].

Turning to `CC(C)NC[C@H](O)COc1cccc2ccccc12` [LEVOPROPRANOLOL], the IC50 turned out to be 0.35 µM in assay [1], 133 µM in assay [2], 571 µM in assay [4] and 172 µM in assay [5].

Turning to `CNCCC=C1c2ccccc2CCc2ccccc21` [NORTRIPTYLINE], the half-maximal inhibitory concentration (IC50) in assay [1] is 1.9 µM; in assay [2], 19.3 µM; in assay [3] it was 2.3 µM; in assay [4], 204 µM; in assay [5] it was 14.2 µM.
